Test results from ChEMBL document CHEMBL1123855, “Synthesis of glycopyranosylphosphonate analogues of certain natural nucleoside diphosphate sugars as potential inhibitors of glycosyltransferases” (J Med Chem, 1987).
Active and inactive are the calls of the source. No cut-off for these calls is given here.

Assays:
WIL2 [1] = assay: In vitro antitumor activity was evaluated against human B-lymphoblastic leukemia cell lines; no = No activity; type: functional, cell-based
L1210 = assay: In vitro antitumor activity was evaluated against L1210 leukemia cell lines; No activity; type: functional, cell-based; conditions: Mus musculus
CCRF-CEM [2] = assay: In vitro antitumor activity was evaluated against human T-lymphoblastic leukemia cell lines; no = No activity; type: functional, cell-based
Vero [3] = assay: In vitro antiviral activity was evaluated against vero cell lines infected with rhino virus; non toxic at concentrations as high as 50000 uM; type: functional, cell-based; conditions: Chlorocebus sabaeus
Vero [4] = assay: In vitro antiviral activity was evaluated against vero cell lines infected with herpes simplex virus type-2; non toxic at concentrations as high as 50000 uM; type: functional, cell-based; conditions: Chlorocebus sabaeus
Vero [5] = assay: In vitro antiviral activity was evaluated against vero cell lines infected with Parainfluenza virus type 3; non toxic at concentrations as high as 50000 uM; type: functional, cell-based; conditions: Chlorocebus sabaeus
Vero [6] = assay: In vitro antiviral activity was evaluated against vero cell lines infected with visna virus; non toxic at concentrations as high as 50000 uM; type: functional, cell-based; conditions: Chlorocebus sabaeus
Vero [7] = assay: In vitro antiviral activity was evaluated against vero cell lines infected with adenovirus type 2; non toxic at concentrations as high as 50000 uM; type: functional, cell-based; conditions: Chlorocebus sabaeus
CCRF-CEM [8] = assay: In vitro antitumor activity was evaluated against human T-lymphoblastic leukemia cell lines; Slight activity; type: functional, cell-based
WIL2 [9] = assay: In vitro antitumor activity was evaluated against human B-lymphoblastic leukemia cell lines; Slight activity; type: functional, cell-based
[10] = target: N-acetyllactosaminide alpha-1,3-galactosyltransferase (Mus musculus) (UniProt P23336); assay: Inhibition of galactosyltransferase activity secreted by L1210 leukemia cells grown in mouse peritoneal ascites at 20 ug/mL (35 uM); type: cell-based
Method in brief: (§1)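 Galactosyltransferase from cell-free ascites fluid of DBA/2J mice implanted 5-7 days earlier with 10^5 L1210 cells, cells removed by centrifugation. Medium: ovalbumin 1 mg/mL acceptor, 0.1 M cacodylate pH 7.0, 10 mM MnCl2, 2 mM AMP, inhibitor 20 or 50 ug/mL, UDP-galactose varied 1-80 uM plus UDP-[3H]galactose. 30 min, 37 °C. Stopped with PTA/HCl; washed precipitate scintillation-counted. Duplicates.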

[11] = target: N-acetyllactosaminide alpha-1,3-galactosyltransferase (Mus musculus) (UniProt P23336); assay: Inhibition of galactosyltransferase activity secreted by L1210 leukemia cells grown in mouse peritoneal ascites at 50 ug/mL (89 uM); type: cell-based; method in brief: as §1
Vero [12] = assay: In vitro antiviral activity was evaluated against vero cell lines infected with influenza virus; Slightly active at concentrations as high as 50000 uM; type: functional, cell-based; conditions: Chlorocebus sabaeus

Sequence of N-acetyllactosaminide alpha-1,3-galactosyltransferase (Mus musculus) (P23336 whole entry): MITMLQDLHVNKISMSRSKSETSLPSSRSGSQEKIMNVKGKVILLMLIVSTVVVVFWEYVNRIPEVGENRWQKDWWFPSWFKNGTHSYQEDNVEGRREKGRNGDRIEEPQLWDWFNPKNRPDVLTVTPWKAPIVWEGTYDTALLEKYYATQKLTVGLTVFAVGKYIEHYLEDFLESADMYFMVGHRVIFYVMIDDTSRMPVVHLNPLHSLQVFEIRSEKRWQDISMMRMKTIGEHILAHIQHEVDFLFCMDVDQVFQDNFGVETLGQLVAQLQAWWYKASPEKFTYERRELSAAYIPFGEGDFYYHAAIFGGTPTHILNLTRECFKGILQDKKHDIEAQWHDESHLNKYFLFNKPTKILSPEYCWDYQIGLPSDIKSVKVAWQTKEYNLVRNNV

## O=P(O)(O)[C@H]1O[C@@H](CO)[C@H](O)[C@H](O)[C@@H]1O (stereo in doubt; 19)
WIL2 [1]
  Cytotoxiciy: No activity
L1210
  Cytotoxiciy: No activity
CCRF-CEM [2]
  Cytotoxiciy: No activity
Vero [3]
  Activity: inactive
Vero [4]
  Activity: inactive
Vero [5]
  Activity: inactive
Vero [6]
  Activity: inactive
Vero [7]
  Activity: inactive

## CC(=O)OP(=O)(O)C1OC(COCc2ccccc2)C(OCc2ccccc2)C(OCc2ccccc2)C1OCc1ccccc1 (stereo not drawn)
WIL2 [1]
  Cytotoxiciy: No activity
L1210
  Cytotoxiciy: No activity
CCRF-CEM [2]
  Cytotoxiciy: No activity
Vero [3]
  Activity: inactive
Vero [4]
  Activity: inactive
Vero [5]
  Activity: inactive
Vero [6]
  Activity: inactive
Vero [7]
  Activity: inactive

## O=P(O)(O)[C@H]1O[C@@H](CO)[C@H](O)[C@H](O)[C@@H]1O (stereo in doubt; 17)
WIL2 [1]
  Cytotoxiciy: No activity
L1210
  Cytotoxiciy: No activity
CCRF-CEM [2]
  Cytotoxiciy: No activity
Vero [3]
  Activity: inactive
Vero [4]
  Activity: inactive
Vero [5]
  Activity: inactive
Vero [6]
  Activity: inactive
Vero [7]
  Activity: inactive

## Nc1ncnc2c1ncn2C1O[C@H](COP(=O)(O)OP(=O)(O)C2O[C@H](CO)[C@@H](O)[C@H](O)[C@H]2O)[C@@H](O)[C@H]1O (stereo partly drawn)
CCRF-CEM [8]
  Cytotoxiciy: Weak activity
L1210
  Cytotoxiciy: No activity
WIL2 [9]
  Cytotoxiciy: Weak activity
Vero [3]
  Activity: inactive
Vero [4]
  Activity: inactive
Vero [5]
  Activity: inactive
Vero [6]
  Activity: inactive
Vero [7]
  Activity: inactive

## O=c1ccn(C2O[C@H](COP(=O)(O)OP(=O)(O)C3O[C@H](CO)[C@@H](O)[C@H](O)[C@H]3O)[C@@H](O)[C@H]2O)c(=O)[nH]1 (stereo partly drawn)
[10]
  inhibition: 50%
[11]
  inhibition: 58%

## O=P(O)(O)[C@H]1O[C@@H](CO)[C@@H](O)[C@H](O)[C@@H]1O
WIL2 [1]
  Cytotoxiciy: No activity
L1210
  Cytotoxiciy: No activity
CCRF-CEM [2]
  Cytotoxiciy: No activity
Vero [3]
  Activity: Slightly active
Vero [4]
  Activity: inactive
Vero [12]
  Activity: inactive
Vero [5]
  Activity: inactive
Vero [6]
  Activity: inactive
Vero [7]
  Activity: inactive
